High-throughput results (PubChem)
Apaf1 inhib: human Apaf-1 inhibition; reconstituted apoptosome caspase-3 activity, DEVD-Rh110 fluorescence; inhibition, % at 20 µM; actives 0.71% (n = 330,000); AID 489030; active means inhibition of at least 40% at 20 µM
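detection = Rh110 fluorescence intensity | test system = biochemical Apaf-1 apoptosome reconstitution | also added = cytochrome c and DEVD-Rh110 substrate | schedule = 30 min plus 50 min, RT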
UBC13 polyUb: human UBC13 polyubiquitination inhibition; P61088; UBC13 polyubiquitin chain formation, TR-FRET; inhibition, % at 20 µM; actives 0.47% (n = 330,000); in the data active means inhibition above about 45%, passing the limit was not always enough; inconclusive means no clear call, values can overlap the other calls
Target sequence (P61088 whole entry, looked up): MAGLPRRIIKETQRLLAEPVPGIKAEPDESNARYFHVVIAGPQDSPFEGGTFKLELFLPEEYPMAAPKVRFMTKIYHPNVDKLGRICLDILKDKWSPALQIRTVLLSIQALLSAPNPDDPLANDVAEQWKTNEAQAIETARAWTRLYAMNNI
MEKK2wt PB1 HTS: raises or lowers MEK5 binding to wildtype human MEKK2 PB1 domain; actives 1.1% (n = 290,000); Q9Y2U5; binding response (% of control), % at 10 µM; bead flow cytometry, Alexa488-MEK5 binding to MEKK2 WT; actives lie on both sides; AID 1531; in the data active means binding response below about 67% or above about 130%; inconclusive means no clear call, values can overlap the other calls; inactive means in between
MEKK2mut PB1 HTS: signal of MEK5 binding to mutant human MEKK2 PB1 domain | bead flow cytometry, Alexa488-MEK5 binding to MEKK2 mutant | percent response, % at 10 µM | actives 0.35% (n = 290,000) | AID 1530; in the data active means percent response above about 24%, passing the limit was not always enough
MEKK3 PB1 HTS: raises or lowers MEK5 binding to the human MEKK3 PB1 domain; Q99759; binding response (% of control), % at 10 µM; AID 1529; actives 1.4% (n = 290,000); bead-based flow cytometry, Alexa488-MEK5 binding to MEKK3; actives lie on both sides; 0 = blocked by unlabeled MEK5, 100 = vehicle;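 active means binding response more than 3 SD above or below the average of its plate-row segment, actives on both sides; inconclusive means wells at one plate position flagged as instrument error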;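 further: Alexa488 bead fluorescence after subtracting the streptavidin-only scavenger bead signal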
UCH37 DUB inh: human UCH37 deubiquitinating enzyme inhibition; purified proteasome/UCH37, Ub-AMC cleavage fluorescence; inhibition, % (no concentration beside the values); actives 0.33% (n = 330,000);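 active means mean inhibition over replicate wells above about 20%, limit read from the data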
Target sequence (Q9Y5K5 whole entry, looked up): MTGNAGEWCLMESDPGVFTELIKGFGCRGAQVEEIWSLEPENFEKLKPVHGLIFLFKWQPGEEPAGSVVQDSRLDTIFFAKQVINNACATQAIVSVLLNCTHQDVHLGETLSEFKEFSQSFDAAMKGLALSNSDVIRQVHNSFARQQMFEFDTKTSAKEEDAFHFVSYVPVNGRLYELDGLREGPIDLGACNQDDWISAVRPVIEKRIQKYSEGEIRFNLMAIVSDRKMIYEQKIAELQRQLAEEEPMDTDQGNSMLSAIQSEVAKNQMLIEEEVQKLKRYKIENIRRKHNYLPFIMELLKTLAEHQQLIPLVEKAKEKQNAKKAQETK
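Material: human UCH37 enzyme supplied as purified proteasome complex. Measure: % inhibition of Ub-AMC cleavage fluorescence. Medium: pH 7.4 Tris-HCl (50 mM) with ovalbumin, ATP-MgCl2, DTT. Times: 30 min preincubation with enzyme, 25 min cleavage at room temperature. Detection: AMC fluorescence intensity at 355/460 nm.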
Casp3 counter: inhibits human caspase-3 in UBC13 counter-screen. actives 4% (n = 1,400). AID 488856. Recombinant caspase-3, Caspase-Glo 3/7 luminescence, 60 min. shares compounds with UBC13 polyUb. inhibition, % at 20 µM;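 active means mean inhibition across replicates above about 26%, limit read from the data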
UBC13 conf: confirmation of human UBC13 polyubiquitin inhibitors. shares compounds with UBC13 polyUb. UBC13 polyubiquitination, TR-FRET, biochemical. inhibition, % at 10 µM. actives 68% (n = 1,400). AID 488859; in the data active means inhibition above about 45%; inconclusive means no clear call, values can overlap the other calls
Large screens that a line does not name were inactive (follow-up assays come after a bar, where shown). A selection: hits, their analogues and other compounds. The true share with any hit is near 3%.

CS(=O)(=O)c1ncc(Cl)c(C(=O)Nc2ccc(N3CCOCC3)cc2)n1	UBC13 polyUb 45.3 (no result: MEKK2wt PB1 HTS, MEKK2mut PB1 HTS, MEKK3 PB1 HTS) | Casp3 counter inactive | UBC13 conf inactive
Clc1ccc2c(c1)CNc1c(ncnc1N1CCOCC1)O2	UBC13 polyUb 50 | Casp3 counter inactive | UBC13 conf inactive
CCCCN1C(=N)N([C@@H](CN2CCC[C@H]2CN2C(N)=NC[C@@H]2Cc2ccccc2)C(C)C)C[C@H]1Cc1ccccc1	UBC13 polyUb 47 (no result: MEKK2wt PB1 HTS, MEKK2mut PB1 HTS, MEKK3 PB1 HTS) | Casp3 counter inactive | UBC13 conf inactive
C=C(C)CNC(=S)NNC(=O)c1cc(C)oc1C	none
S=C(NCc1cccs1)Nc1ccccc1	none
COc1ccc(CN2C(=O)c3cccc4cccc2c34)cc1F	UBC13 polyUb 64 | Casp3 counter inactive | UBC13 conf 62
COc1ccc(S(N)(=O)=O)cc1C(=O)NCCCN1CCN(c2cccc(Cl)c2)CC1	none (no result: MEKK2wt PB1 HTS, MEKK2mut PB1 HTS, MEKK3 PB1 HTS)
CC1CC(C)(C)CC2(C1)NC(=O)N(CC(=O)N1CCN(S(=O)(=O)c3cccc(F)c3)CC1)C2=O (stereo not given)	none (no result: MEKK2wt PB1 HTS, MEKK2mut PB1 HTS, MEKK3 PB1 HTS)
O=c1c(Cl)c(NCCCO)cnn1-c1nc2ccccc2[nH]1	UBC13 polyUb 91 | Casp3 counter 93 | UBC13 conf 110
Cc1cc(C)nc(N(C#N)Cc2cccc([N+](=O)[O-])c2)n1	none
Cc1cc(C)c2sc(N(CCCN(C)C)C(=O)c3ccc(S(=O)(=O)N4CCc5ccccc5C4)cc3)nc2c1	UBC13 polyUb 87 (no result: MEKK2wt PB1 HTS, MEKK2mut PB1 HTS, MEKK3 PB1 HTS, UCH37 DUB inh) | Casp3 counter inactive | UBC13 conf 112
CC(=O)c1cccc(NC(=O)C(C)OC(=O)CCC2CCCCC2)c1 (stereo not given)	none (no result: MEKK2wt PB1 HTS, MEKK2mut PB1 HTS, MEKK3 PB1 HTS)
CCOc1ccc(-c2csc(NC(=O)c3cccc(N4C(=O)CCC4=O)c3)n2)cc1	UBC13 polyUb 58 | Casp3 counter inactive | UBC13 conf inconclusive
CC(C)(C)NCc1cc(Cl)ccc1OCc1cccs1	none (no result: UCH37 DUB inh)
CCOC(=O)C(=NC1CCS(=O)(=O)C1)NNc1cc(Cl)ccc1Cl (stereo not given)	UBC13 polyUb 68 | Casp3 counter inactive | UBC13 conf 57
Cc1nc(N)sc1C(=O)N/N=C/c1cccnc1	UBC13 polyUb 92 (no result: UCH37 DUB inh) | Casp3 counter inactive | UBC13 conf 108
Cc1ccc(C(C(=O)NCC2CCCO2)N(C(=O)c2snc(C(N)=O)c2N)c2ccc(F)cc2)o1 (stereo not given)	UBC13 polyUb 46 | Casp3 counter inactive | UBC13 conf inactive
C#CCOCCOCCOCCNc1nc(N2CCN(C(=O)[C@H](CCCN=C(N)N)n3cc(C(N)[C@@H](C)CC)nn3)CC2)nc(N2CCN(C(=O)[C@H](CC(N)=O)n3cc([C@@H](N)CC(N)=O)nn3)CC2)n1 (stereo not given in full)	UBC13 polyUb 63.7 (no result: MEKK2wt PB1 HTS, MEKK2mut PB1 HTS, MEKK3 PB1 HTS) | Casp3 counter inactive | UBC13 conf 50.7
COCCNC(=O)c1onc(CSc2cccc(OC)c2)c1C(=O)O	none
Cc1noc(C)c1C(=O)OCC(=O)NC(=O)NC12CC3CC(CC(C3)C1)C2	none
Nc1c(Cl)ncnc1N/N=C/c1cccc(O)c1	UBC13 polyUb 61.9 (no result: UCH37 DUB inh) | Casp3 counter 81.1 | UBC13 conf inactive
CCC(=O)c1ccc2c(c1)OCCO2	none
Cc1ccc(NC(=O)C2CCN(c3ncnc4c3nc3n4CCCCC3)CC2)cc1Cl	UBC13 polyUb 72 | Casp3 counter inactive | UBC13 conf 94
O=C(NNC(=S)NC(=O)c1ccccc1[N+](=O)[O-])c1ccccc1Cl	UBC13 polyUb 48.5 | Casp3 counter inactive | UBC13 conf inactive
O=C(Nc1ccccc1)Nc1cc(OCC(F)(F)F)cc(OCC(F)(F)F)c1	none (no result: Apaf1 inhib, UBC13 polyUb)
NC(=O)c1nsc(C(=O)N(c2ccccc2F)C(C(=O)NCc2ccc(F)cc2)c2ccc(O)cc2)c1N (stereo not given)	UBC13 polyUb 47 (no result: UCH37 DUB inh) | Casp3 counter inactive | UBC13 conf 49
CCCCN(CC)CCNC(=O)c1cc2c(=O)n(C)c3ccccc3c2s1	UBC13 polyUb 70 (no result: UCH37 DUB inh) | Casp3 counter inactive | UBC13 conf 80
